Reference: the EternaBench riboswitch data

Tested on: MS2 coat protein
Assay: apparent Kd, MS2 coat protein; higher = weaker binding; RNA-MaP array; FMN 200 µM where present
In short: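 Two titrations, one without ligand and one with constant ligand, were run with SNAP-549-labelled MS2 coat protein from 0.7 or 1.5 nM, doubling to 3 µM. The targets were designs transcribed by stalled E. coli RNA polymerase on Illumina sequencing-chip clusters, in 100 mM Tris-HCl pH 7.5, 80 mM KCl, 4 mM MgCl2, BSA, DTT, yeast tRNA and Tween-20. The apparent Kd is the median of filtered per-cluster binding-curve fits, with green signal normalised to red-channel RNA signal and control-cluster median Fmax.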

[1] = designed as: OFF switch for flavin mononucleotide, no ligand
[2] = ligand present: flavin mononucleotide, designed as: OFF switch for flavin mononucleotide
[3] = designed as: ON switch for flavin mononucleotide, no ligand
[4] = ligand present: flavin mononucleotide, designed as: ON switch for flavin mononucleotide

| Sequence | apparent Kd [1] [nM] | apparent Kd [2] [nM] | apparent Kd [3] [nM] | apparent Kd [4] [nM] |
| --- | --- | --- | --- | --- |
| GGACGGUUCGUCAGGAUAUGCUCUACCUCGGUAGAGCAGAAGGGACAUGAGGAUCACCCAUGUGAGAACUGUUC | 18.4 | 17.3 | – | – |
| CGUAUCGUAAGAGGAUAUAUGAGUCCUACAUGAGGAUCACCCAUGUAGGUGAUCUAACGAGAUUAGUAGAAGGCUUACGAUACG | – | – | 14.3 | 7.96 |
| CCCUCACAUGAGGAUCACCCAUGUCCUAGCCCGUCAGGAUAUAGCCCGCAUCCGCUGCGGCUAGAAGGGACAGCUG | – | – | 190 | 141 |
| UUACCUUAUGAGAAGGCGGUCAUGAAACAUGAUCGAGGAUAUCAUGUAAACAUGAGGAUCACCCAUGUAUGGGUAUUAUGGUAC | – | – | 165 | 31.8 |
| CGCUGUCACGCAGGAUAUGCAUUGGAUUCCAAUGCAGAAGGGCGAUUACAUGAGGAUCACCCAUGUGUUGACAGUGAAGAAGAG | – | – | 1250 | 76.3 |
| GCGUAAGAACAGAAGGGUAGACAUGAGGAUCACCCAUGUAAACAUGGAUGCAGGAUAUGUUAUAAUUGAGAUUCAUAAAUUCGC | – | – | 130 | 106 |
| UACCUGAGGCAAAGCUUUAGGUAUACAUGAGGAUCACCCAUGUAGGAUAUGGUAGGCUUUGCUUACCAGAAGGACAUGUAAAUU | 20.5 | 67.8 | – | – |
| GUUAUGUGAGGAUAUAUGUAGGAAACUACAUUAAGGGUAUCACAUGAGGAUCACCCAUGUAGAAGGCGCGUAGC | 298 | 349 | – | – |
| CAUUAAUUCAUUAUAGUUAUUAUACAGGAUAUGUUACAUGAGGAUCACCCAUGUAUUCAUGGUAAACAGAAGGGUAAUUCAAGU | 24.9 | 22.6 | – | – |
| CUUAGUUUGUAGAAGGGUGACAUGAGGAUCACCCAUGUGCGUCGCCUGGAAGACCAGGGUACGCCACAGGAUAUACAAAGUAAG | – | – | 46.7 | 23.1 |
| GGACGUCACUCAAACAAUUAAACAUGAGGAUCACCCAUGUCACAGGAUAUGGAUCCUAAUUGGAUCCAGAAGGGUGAGACGUCC | – | – | 251 | 222 |
| CUUUUGUGAGGAUAUCAGUAGUAAAUAAAUAAAAUUACUAUUGAGAAGGCACAUGAGGAUCACCCAUGUUCCUC | 34.7 | 184 | – | – |
| GAGCACUGAUAAUAAUGUAGAAAUACAUGAGGAUCACCCAUGUAGGAUAUCGUCAGGAAUACUGACGAGAAGGACAUACAGUGC | 15.7 | 25.5 | – | – |
| CGGUGACGUGUAGGAUAUGGCGCUGGGUUUUGGCCAGAAGGACAUGAGGAUCACCCAUGUGGUAGAGGGCUGGCGGCCGCCCGU | – | 108 | – | – |
| GGAUAGGACAGAGGAUAUACGUGCUAGAGAUACUAGCAAAAUUUCCUCACAUGAGGAUCACCCAUGUAGAAGGCUUUCCUAUCG | 6.3 | 37 | – | – |
| GUAACUUAUGUCAGGAUAUUACACGCAUUGCGUGGUGAGAAGGGACAUGAGGAUCACCCAUGUCCGGAUGCGGG | 39.8 | 62.6 | – | – |
| UUGGACGUCGUAGGAGAUGUAGGAUAUUCCUACAUGAGGAUCACCCAUGUUGACAUGGAAGAAGGACAGAAGGACGAUGUCCAU | – | – | 294 | 8.27 |
| CCGGAAGUAGAGGAUAUCGUAUCGGAUACGAUACGAGAAGGCUAUACAUGAGGAUCACCCAUGUGUCCUACCGG | 24.6 | 33.3 | – | – |
| AAAAAUCCAGCGCAGGAUAUCGCAGGGUGCACAUGAGGAUCACCCAUGUGUACCCAAACACCCUGCGAGAAGGGCGUUGGAAAAAA | – | – | 11.2 | 9.68 |
| GAGUGACAUGAGGAUCACCCAUGUGAGGAUAUCGGACGGACCAAAUUAACAAUAAUUGCGAGAAGGCACAUCGG | 60.2 | 92.3 | – | – |
| UUGAAUUGAAACAUGAGGAUCACCCAUGUGUCAUAAUUGACAUAGGAUAUGUAUAUACUUUUAUAAUAGAAGGAUGACGAUACU | – | – | 15.6 | 12.7 |
| CCAUAAUUGAUCCAUUUUUACAACAUGAGGAUCACCCAUGUGCAGGAUAUCGUGAAAGUUAAAUACGAGAAGGGCAAGAACUGC | 272 | 229 | – | – |
| AUCAGCUCGUCAGGAUAUACGUCACUGCGUCAGCAGUGUGGUAAUAUCACAUGAGGAUCACCCAUGUAGAAGGGACGAGCUGAU | 5.27 | 6.28 | – | – |
| AGUGCUAUGUAGAAGGCAGAUCUGAUUCAGAUCUGAGGAUAUACAUGAGGAUCACCCAUGUUAUGCACCAGCACGAGAGUGCAC | 7.91 | 16.8 | – | – |
| AUAAUUUUGUAGAAGGUACGUGAUUAGUCAAAGUAAGGAUAUACUGACAUGAGGAUCACCCAUGUUUUAAUAGUUAACAGUUCU | – | – | 12.8 | 7.99 |
| UUCGUGCAGCUUUGCUGUACGCGUACAUGAGGAUCACCCAUGUAGGAUAUGGUAGGCAAAGCUUACUAGAAGGAUAUAGUGAUU | 9.34 | 9.4 | – | – |
| GCGGAACAUGAGGAUCACCCAUGUAUCCCAAAUAUGGACUCACAGGAUAUCCCGAGUUUCCAGUGGGAGAAGGGUGACUCCAGA | – | – | 21.7 | 11.1 |
| UUAAUAAUACAAGGAUAUCUAUUGUUCUUUCGACAUACAUGAGGAUCACCCAUGUUAAUAUAUAUAGAGAAGGUGUAUUUUCAG | – | – | 28 | 24.5 |

| Sequence | apparent Kd [1] [nM] | apparent Kd [2] [nM] | apparent Kd [3] [nM] | apparent Kd [4] [nM] |
| --- | --- | --- | --- | --- |
| GAGUGGCGAUUAGGAUAUACAGUGAUAAUGAUAGUAGAAGGAAUUGACAUGAGGAUCACCCAUGUAGGACUAAUCCAGAGAGAG | – | – | 96.1 | 84.9 |
| CUUUAUAAUACCUCAUGUACAUGAGGAUCACCCAUGUUAACUAAGGAUAUAUAUAAAUUAAUAAUGUAGAAGGUAGUACUAUUU | 17.3 | 14.8 | – | – |
| CAUGACGAAGGAUAUACAUGAGGAUCACCCAUGUGGUCAUGGAAGUACGUGUUCUCGCGUAGAAGGUUGUAAAA | 12.9 | 13.6 | – | – |
| CUAGUAUAUCAGGAUAUGAUUUUAUAUAUUGGAUCAGAAGGGAUAACAUGAGGAUCACCCAUGUUGUGGAGUGA | 110 | 360 | – | – |
| AGCUGUGGCCGAGGAUAUCUAAAUUCUUAAAACGAAAUAUAAUCGAACAUGAGGAUCACCCAUGUAGAGAAGGCGGUCUCAGCA | 19.8 | 20.7 | – | – |
| UGAACUAUGUAGAAGGCCCACAUUUAUAUGUAGGGAGGAUAUACAUGAGGAUCACCCAUGUAAAGAGCAAGAGGAUUUGACAGA | 10.7 | 19.6 | – | – |
| GAGUGACAUGAGGAUCACCCAUGUGAGGAUAUCGGACGGACCAAAUUAACAAUAAAUGCGAGAAGGCACAUCGG | 58.5 | 81.6 | – | – |
| AAAGAAGAAAGACAGGAUAUGGAUGGGUAAACAUGAGGAUCACCCAUGUAUAAGAAAGAAAGAAACCAGAAGGGUCAAAAGAAAA | – | – | 165 | 33.6 |
| CUCCGGCGUGUAGGAUAUGGAUCCGAUUAGGAUCCAGAAGGACAUGAGGAUCACCCAUGUACAUGUAAACAGUCAUCACCGGAU | 8.57 | 37.2 | – | – |
| CGCAACUCAGAUCUUUUUAACAUGAGGAUCACCCAUGUAUUGAGAAGGAGGAAGAAGAGAGAUUCCUAGGAUAUCAGAGUUGCG | 5.4 | 6.14 | – | – |
| GAAUAGGCAGGAUAUACAUGAGGAUCACCCAUGUGCCUGCGAAAGGUACGUUCGAAAGGUAGAAGGGCCUAAAC | 12.1 | 17.1 | – | – |
| UUAACUCAUGUAGGAUAUGCAUGGCGAAGCUACGCAGAAGGACAUGAGGAUCACCCAUGUUCUAGCGUCUGAGAACAGAUGCAA | 49.2 | 400 | – | – |
| AUUAUGUUAGGAUAUGCUUAUGGUGGAUAGUCCAGUGUGGUGCAGAAGGGACAUGAGGAUCACCCAUGUGCUGA | 53.8 | 60.6 | – | – |
| GCGUAUAUAAGAUUUAUAAAACAGUCAGAAGGUGAUAAGACGACAUGAGGAUCACCCAUGUAAUUCAAGGAUAUGAUCAUACGC | – | – | 54.3 | 23.3 |
| CGUUCAGAGAACGAUACGAAUGGACAUGAGGAUCACCCAUGUAGAAGGACAACGGAAUAAACGUUGUAGGAUAUACAUUUAGUG | 53.7 | 134 | – | – |
| UGUUUUCGAGGAUAUACAUGAGGAUCACCCAUGUGGAUUCACACUGACAGUUCCUUUUGUAGAAGGUGAUAGGC | 124 | 170 | – | – |
| AGUGUCAUCGAGAAGGCCUCAUGAACAUGAGGAUCACCCAUGUAAAAUGGGAGGAUAUCGAUGAUACAGCUACGUUUCGUAGCA | – | – | 74.4 | 28.5 |
| AGUGUGUGGCAGGAUAUGCUGUUGAUUCGGGCAGCAGAAGGGUCUACAUGAGGAUCACCCAUGUAAGCGGUUGA | 257 | 413 | – | – |
| GGAUGAGAAACUCAUCCAAUACGAACAUGAGGAUCACCCAUGUAGGAUAUGCUACUCAAAGAGUAGCAGAAGGACAUGUGCCUU | 30 | 254 | – | – |
| ACAUAAAUUCGAGGAUAUCGGUGAUAUAAUUUACGAGAAGGCGAUAAAAGUUGUAAACUUAUAGACAUGAGGAUCACCCAUGUA | – | – | 34.8 | 34 |
| CGUAACUACAUAGGAUAUUGAUACAUGAGGAUCACCCAUGUUAUAGGGAUUAGUUUAAUAUUAAGCAAGAAGGAUGAAGUUACG | – | – | 18.6 | 12.4 |
| UCAGGCUUCGAGAAGGACAUGAGGAUCACCCAUGUGCGUGUGAAGCAGCCAAAAGGCUGCAUCAUGUAGGAUAUCGGAGUCUGC | 81.8 | 552 | – | – |
| GGCGGUCCUUAAUGCACCUGCACAUGAGGAUCACCCAUGUACAGAAGGGCCAGCACCGAAGUAUGGCAGGAUAUGUCGCACGAG | 7.56 | 10.1 | – | – |
| CUAUGUUAGCAGGAUAUGCCAUUAUUCUUUUUCGCAGAAGGGCUUACAUGAGGAUCACCCAUGUUACAUUUCUU | 15 | 36.5 | – | – |
| AUUAUUAAAGUGAGGAUAUCUAGAGCUUCGGCUCUAGAGAAGGCACAUGAGGAUCACCCAUGUCUCAAUUAUUA | 18.5 | 59.4 | – | – |
| AAGUCAGCAGGAUAUGCGAUGUUGUGCUAGAUAGCGUGACCACAUGAGGAUCACCCAUGUAGAAGGGCUGGCUA | 30.9 | 20.2 | – | – |
| GUAGCAUAAUCAGGAUAUUCAGCGAAUAGAUUGACAUGAGGAUCACCCAUGUGGCGAAAGCCUAGGGAGAAGGGAUAAUGCUAC | – | – | 405 | 42.1 |
